Assay results pooled from the literature.
Compare with care: the assays were run in different laboratories.
PKN1: Serine/threonine-protein kinase N1 (PKN1, Homo sapiens, UniProt Q16512)
HDAC9: Histone deacetylase 9 (HDAC9, Homo sapiens, UniProt Q9UKV0)
ADRB1: Beta-1 adrenergic receptor (ADRB1, Homo sapiens, UniProt P08588)

Compound | target | read-out | action | technique | concentration | endpoint | value
C[C@H]1O[C@H](O[C@H]2[C@H](O)[C@@H](O)[C@@H](O[C@H]3[C@H](O)[C@@H](O)C(O)O[C@@H]3CO)O[C@@H]2CO)[C@H](O)[C@@H](O)[C@@H]1N[C@H]1C=C(CO)[C@@H](O)[C@H](O)[C@H]1O (some centres unmarked) | Pancreatic alpha-amylase (Homo sapiens, UniProt P04746) | enzyme activity | inhibitor | – | 200 µg/mL | inhibition | 97.5%
COc1cc(-c2cncc3c2CN(C)Cc2cc(N4CCNCC4)ccc2-3)cc(OC)c1OC | PKN1 | enzyme activity | inhibitor | – | 1 µM | remaining activity | 102%
O=C(/C=C/c1cccc(OS(=O)(=O)Oc2ccc(C(F)(F)F)cc2)c1)NO | HDAC9 | enzyme activity | inhibitor | fluorescence | 10 µM | inhibition | 13%
CNc1ncc2c(/C=C/C(=O)N3CCC(OC)CC3)nn(Cc3cccc(C(F)(F)F)c3)c2n1 | Cyclin-dependent kinase 18, with cyclin Y (CDK18, Homo sapiens, UniProt Q07002) | enzyme activity | inhibitor | radiometric | 1 µM | remaining activity | 99%
Cc1cc([C@@H](C)Nc2ccccc2C(=O)O)c2nc(N3CCC(F)(F)CC3)c(C#N)c(=O)n2c1 | NUAK family SNF1-like kinase 2 (NUAK2, Homo sapiens, UniProt Q9H093) | binding | – | competition with immobilised ligand | 10 µM | remaining binding | 70%
O=C(O)CNc1cccc(CN(Cc2ccc(-n3cccn3)cc2)S(=O)(=O)c2cccnc2)n1 | ADRB1 | ligand displacement | – | radioligand | 10 µM | inhibition | 2%
N=c1c[n+](N2CCOCC2)[n-]o1 | NAD-dependent protein deacylase sirtuin-5, mitochondrial (SIRT5, Homo sapiens, UniProt Q9NXA8) | enzyme activity | inhibitor | – | – | KI (inactivation) | 4 µM
O=C(NO)c1cc(F)cc(OS(=O)(=O)Oc2ccccc2)c1 | HDAC9 | enzyme activity | inhibitor | fluorescence | 10 µM | inhibition | 33%
CC(C)OC(=O)CNc1cccc(CN(Cc2ccc(-n3cccn3)cc2)S(=O)(=O)c2cccnc2)n1 | ADRB1 | ligand displacement | – | radioligand | 10 µM | inhibition | 0%
O=C(NO)c1cncc(OS(=O)(=O)Oc2ccc(-n3ccnc3)cc2)c1 | HDAC9 | enzyme activity | inhibitor | fluorescence | 10 µM | inhibition | 49%
C=CC(=O)N1CCC(COCC(=O)N2CCN(c3nc(-c4cnc(N)nc4C(F)F)nc(N4CCOC[C@@H]4C)n3)CC2)CC1 | PKN1 | binding | – | competition with immobilised ligand | 1 µM | remaining binding | 100%
